Assays:
Aminopeptidase B [1] = target: T1, Aminopeptidase B (Rattus norvegicus, UniProt O09175); assay: Competitive inhibition of aminopeptidase B or arginyl aminopeptidase purified from rat liver; Ki value reporting the slope effect(Kis)
T1 sequence (O09175 whole entry): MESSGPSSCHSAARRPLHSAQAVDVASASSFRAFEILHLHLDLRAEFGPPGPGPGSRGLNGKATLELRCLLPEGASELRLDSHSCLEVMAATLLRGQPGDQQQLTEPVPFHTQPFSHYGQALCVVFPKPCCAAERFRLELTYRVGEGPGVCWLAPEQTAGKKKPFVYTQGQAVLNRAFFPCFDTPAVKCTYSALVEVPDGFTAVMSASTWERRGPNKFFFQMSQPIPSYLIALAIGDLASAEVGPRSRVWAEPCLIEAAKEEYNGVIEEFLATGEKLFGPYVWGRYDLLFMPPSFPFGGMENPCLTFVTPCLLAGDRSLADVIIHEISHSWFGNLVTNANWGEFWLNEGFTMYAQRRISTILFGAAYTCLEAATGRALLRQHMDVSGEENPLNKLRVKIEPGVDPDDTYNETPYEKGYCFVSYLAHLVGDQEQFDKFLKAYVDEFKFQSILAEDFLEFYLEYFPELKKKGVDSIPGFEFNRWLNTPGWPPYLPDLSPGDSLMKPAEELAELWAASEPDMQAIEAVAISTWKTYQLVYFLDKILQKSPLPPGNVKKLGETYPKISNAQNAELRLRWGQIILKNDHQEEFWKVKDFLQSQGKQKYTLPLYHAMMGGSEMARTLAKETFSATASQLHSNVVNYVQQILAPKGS
How it was run: (§1)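 Arginyl aminopeptidase purified from rat liver. Substrate L-arginine p-nitroanilide in 0.10 M PIPES, pH 7.0, with 0.20 M NaCl and 1 mM DTT, at 25 °C. Initial velocities read as p-nitroaniline release at 405 nm (E = 9620 L/mol·cm). Slow-binding inhibitors preincubated 15 min with enzyme before substrate was added; others started by adding enzyme.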

Aminopeptidase B [2] = target: T1, Aminopeptidase B; assay: Competitive inhibition of aminopeptidase B or arginyl aminopeptidase purified from rat liver; how it was run: as §1
Aminopeptidase B [3] = target: T1, Aminopeptidase B; assay: (§2) Inhibition of aminopeptidase B or arginyl aminopeptidase purified from rat liver; format: tissue-based
How it was run: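 Initial rates taken as p-nitroaniline release at 405 nm. Slow-binding inhibitors were preincubated with enzyme 15 min before substrate was added; others were started with enzyme.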

Pancreatic elastase = Pancreatic elastase (Sus scrofa, UniProt P08419+P00772); assay: Inhibition of porcine pancreatic elastase; format: protein assay
Aminopeptidase B [4] = target: T1, Aminopeptidase B; assay: Non-competitive inhibition of aminopeptidase B or arginyl aminopeptidase purified from rat liver; Ki value reporting the slope effect(Kis); how it was run: as §1
Aminopeptidase B [5] = target: T1, Aminopeptidase B; assay: Non-competitive inhibition of aminopeptidase B or arginyl aminopeptidase purified from rat liver; Ki value reporting the intercept effect(Kii); how it was run: as §1
Aminopeptidase B [6] = target: T1, Aminopeptidase B; assay: Non-competitive inhibition of aminopeptidase B or arginyl aminopeptidase purified from rat liver; Ki value reporting the Kid; how it was run: as §1
Aminopeptidase B [7] = target: T1, Aminopeptidase B; assay: as §2; how it was run: as §1
Renin = target: T2, Renin (Homo sapiens, UniProt P00797); assay: Inhibition of enzyme renin
T2 sequence (P00797 whole entry): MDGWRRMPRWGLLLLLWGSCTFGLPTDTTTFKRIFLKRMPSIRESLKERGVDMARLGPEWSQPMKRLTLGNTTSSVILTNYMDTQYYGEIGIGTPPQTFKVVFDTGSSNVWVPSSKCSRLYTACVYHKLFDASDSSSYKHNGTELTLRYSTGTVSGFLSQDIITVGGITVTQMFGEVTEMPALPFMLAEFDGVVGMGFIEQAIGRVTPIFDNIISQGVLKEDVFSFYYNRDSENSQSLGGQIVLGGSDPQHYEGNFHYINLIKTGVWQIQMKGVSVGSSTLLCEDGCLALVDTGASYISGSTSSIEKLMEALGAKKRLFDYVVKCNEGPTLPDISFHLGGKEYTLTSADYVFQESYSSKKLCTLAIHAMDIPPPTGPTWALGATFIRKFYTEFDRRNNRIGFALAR

Structure (SMILES): CC(C)C[C@H](N)C(=O)CC(Cc1ccccc1)C(=O)O (stereo partly specified)
- Ki (Aminopeptidase B [1]): 0.17 µM

Structure (SMILES): CC(C)C[C@@H](N)C(=O)CC(Cc1ccccc1)C(=O)O (stereo partly specified)
- Ki (Aminopeptidase B [1]): 0.77 µM

Structure (SMILES): CC(C)CC(N)C(=O)CC(C)C(=O)O (stereo unspecified)
- Ki (Aminopeptidase B [1]): 130 µM

Structure (SMILES): CC(C)CCNC(=O)[C@@H](NC(=O)[C@H](C)CC(=O)[C@@H](N)CC(C)C)C(C)C
- IC50 (Aminopeptidase B [2]): > 400 µM

Structure (SMILES): N=C(N)NCCC[C@H](N)C(=O)C[C@@H](Cc1ccc(O)cc1)C(=O)O
- Ki (Aminopeptidase B [3]): 0.00084 µM

Structure (SMILES): CC(CC(=O)[C@@H](N)CCCCN)C(=O)O (stereo partly specified)
- Ki (Aminopeptidase B [1]): 2 µM

Structure (SMILES): NC(N)=NCCC[C@H](N)C(=O)C[C@@H](Cc1ccccc1)C(=O)O
- Ki (Aminopeptidase B [3]): 0.0025 µM

Structure (SMILES): COC(=O)CCC(=O)C(C)NC(=O)c1ccccc1 (stereo unspecified)
- Ki (Pancreatic elastase): 4200 µM

Structure (SMILES): CC(C)CCNC(=O)[C@@H](NC(=O)[C@H](CC(=O)[C@@H](N)CC(C)C)Cc1ccccc1)C(C)C
- Ki (Aminopeptidase B [1]): 36 µM

Structure (SMILES): NCCCC[C@H](N)C(=O)CC(Cc1ccccc1)C(=O)O (stereo partly specified)
- Ki (Aminopeptidase B [1]): 0.004 µM

Structure (SMILES): CC(CC(=O)[C@@H](N)CCCCN)C(=O)NC(Cc1ccccc1)C(=O)O (stereo partly specified)
- Ki (Aminopeptidase B [4]): 8.8 µM
- Ki (Aminopeptidase B [5]): 2 µM
- Ki (Aminopeptidase B [6]): 2.8 µM

Structure (SMILES): CC(C)CCNC(=O)C(NC(=O)C(Cc1ccccc1)CC(O)C(N)CC(C)C)C(C)C (stereo unspecified)
- IC50 (Aminopeptidase B [7]): > 600 µM

Structure (SMILES): CC(C)C[C@H](CN[C@H](CC(C)C)C(=O)N[C@H](C(=O)N[C@@H](Cc1ccc(O)cc1)C(=O)O)C(C)C)NC(=O)C(Cc1c[nH]cn1)NC(=O)[C@H](Cc1ccccc1)NC(=O)[C@@H]1CCCN1C(=O)C(N)Cc1c[nH]cn1 (stereo in doubt)
- Ki (Renin): 1 µM

Structure (SMILES): CC(C)C[C@H](NC(=O)[C@@H](O)[C@H](N)Cc1ccccc1)C(=O)O [UBENIMEX]
- Ki (Aminopeptidase B [3]): 0.014 µM

From ChEMBL document CHEMBL1124505, “Inhibition of aminopeptidases by peptides containing ketomethylene and hydroxyethylene amide bond replacements” (J Med Chem, 1989)
